The subject of test [1] is Plasmodium falciparum. The test is described as follows: Antimalarial activity against chloroquine-resistant Plasmodium falciparum K1 assessed as inhibition of parasite growth after 48 hrs by [3H]hypoxanthine reuptake assay. In kind it is functional, organism-based. The essentials: (§1)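 Synchronised ring-stage cultures at 1% parasitemia, 5% hematocrit, in RPMI 1640 at 37°C, 5% CO2; top final test concentration 30 µg/mL. After 24 h, (3H)-hypoxanthine (0.2 µCi/well) was added, followed by a further 48 h incubation. Plates were freeze/thawed and harvested, and uptake was counted by scintillation. IC50 came from sigmoidal regression as the mean of at least three determinations.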

Test [2] deals with Plasmodium falciparum. As to the kind of experiment: Antimalarial activity against chloroquine-susceptible Plasmodium falciparum 3D7 assessed as inhibition of parasite growth after 48 hrs by [3H]hypoxanthine reuptake assay. In kind it is functional, organism-based. The essentials: as §1
The subject of test [3] is KB. As to the kind of experiment: Cytotoxicity against human KB cells after 72 hrs by Alamar blue assay. In kind it is cell-based. The essentials:
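Monolayers grown in RPMI 1640 + 10% heat-inactivated FCS at 37°C, 5% CO2. After 72 h compound exposure, Alamar Blue added and incubated a further 2-4 h. Fluorescence read at 530/580 nm, cut-off 550 nm. Podophyllotoxin served as positive control. IC50 is the concentration killing 50% of cells.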
A general note: The colour change of resazurin is a common sign of viable cells or microbes.

The test system of test [4] is Leishmania donovani. The test is described as follows: Antileishmanial activity against Leishmania donovani MHOM/ET/ 67/HU3 amastigote infected in CD1 mouse peritoneal exudate macrophages assessed as parasite growth inhibition after 5 days by Giemsa staining. In kind it is functional, organism-based. The note with it: MHOM/ET/ 67/HU3, 120 h. The essentials:
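Macrophages from starch-induced peritoneal exudate, harvested after 24 h, held 24 h in RPMI 1640 + 10% HIFCS at 37°C, 5% CO2. Infected with hamster-spleen-derived amastigotes at 5 parasites:1 macrophage, then 24 h later drug applied for 5 days, overlay renewed day 3. Top concentration 30 µg/mL, quadruplicates. Methanol fixation, microscopic scoring. IC50 by sigmoidal regression, mean of at least three determinations.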

The term IC50 denotes the concentration that inhibits the measured activity by half. As for `C[C@H]1[C@H](OC(=O)CCC(=O)O)O[C@@H]2O[C@@]3(C)CC[C@H]4[C@H](C)CC[C@@H]1[C@@]24OO3` [ARTESUNATE], in test [1], the IC50 was 2.46 nM.
Take `CCN(CC)Cc1cc(Nc2ccnc3cc(Cl)ccc23)ccc1O`: the IC50 came out at 2.15 nM in test [2], 8.61 nM in test [1], 90000 nM in test [3] and 1400 nM in test [4].
For `CCN(CCNC(=S)Nc1ccccc1)Cc1cc(Nc2ccnc3cc(Cl)ccc23)ccc1O`, in that order: 1.63 nM, 6.5 nM, 8460 nM and 2050 nM.
On to `Oc1ccc(Nc2ccnc3cc(Cl)ccc23)cc1CN1CCN(c2cccs2)CC1`, for which the values for the IC50 in test [2], in test [3] and in test [4] were 2.22 nM, 50400 nM and 9140 nM, respectively.
`CCN(CCN)Cc1cc(Nc2ccnc3cc(Cl)ccc23)ccc1O`: the IC50 in test [2] stood at 5.47 nM; in test [1], 5.47 nM; in test [3] it was 25600 nM; in test [4], 5650 nM.
In the case of `Oc1ccc(Nc2ccnc3cc(Cl)ccc23)cc1CN1CCN(c2nc3ccccc3[nH]2)CC1`, the IC50 in test [2] came out at 3.08 nM; in test [1], 1.54 nM; in test [3], 2440 nM; in test [4], 1870 nM.
Take `CCN(CCNC(=O)OC(C)(C)C)Cc1cc(Nc2ccnc3cc(Cl)ccc23)ccc1O`: the IC50 stood at 2.12 nM in test [2], 2.12 nM in test [1], 8810 nM in test [3] and 8770 nM in test [4].
As to `CCN(CCNC(=O)Nc1ccccc1)Cc1cc(Nc2ccnc3cc(Cl)ccc23)ccc1O`, the concentration for half-maximal inhibition (IC50) was found to be 8.22 nM in test [2], 238 nM in test [1], 5330 nM in test [3] and 1830 nM in test [4].
For `CCN(CCNC(=O)[C@@H](N)CC(C)C)Cc1cc(Nc2ccnc3cc(Cl)ccc23)ccc1O`, in that order: 22.6 nM, 14300 nM, 22300 nM and 4690 nM.
In the case of `CCN(CCNC(=N)Nc1ccccc1)Cc1cc(Nc2ccnc3cc(Cl)ccc23)ccc1O`, the IC50 in test [2] was determined as 126 nM; in test [1] it was 12100 nM; in test [3] it was 9030 nM; in test [4] it was 11700 nM.
On to `Oc1ccc(Nc2ccnc3cc(Cl)ccc23)cc1CN1CCN(c2nc3ccccc3o2)CC1`, for which the half-inhibitory concentration (IC50) in test [2] was found to be 1.68 nM; in test [1], 387 nM; in test [3], 8020 nM; in test [4], 14600 nM.
Turning to `Oc1ccc(Nc2ccnc3cc(Cl)ccc23)cc1CN1CCN(c2ccccn2)CC1`, the concentration for half-maximal inhibition (IC50) in test [2] was determined as 0.323 nM; in test [1], 1.4 nM; in test [3] it was 16100 nM; in test [4], 6710 nM.
In the case of `Oc1ccc(Nc2ccnc3cc(Cl)ccc23)cc1CN1CCN(c2ncccn2)CC1`, the IC50 in test [3] came out at 8030 nM; in test [4], 7210 nM.
With `Oc1ccc(Nc2ccnc3cc(Cl)ccc23)cc1CCl`, the IC50 was 695 nM in test [2], 557 nM in test [1], 25600 nM in test [3] and greater than 83500 nM in test [4].
For `CCN(CCNC(=O)[C@@H](N)[C@@H](C)O)Cc1cc(Nc2ccnc3cc(Cl)ccc23)ccc1O`, in that order: 47 nM, 14100 nM, 54400 nM and 15300 nM.
For the compound `CCN(CCNC(=O)[C@H](C)N)Cc1cc(Nc2ccnc3cc(Cl)ccc23)ccc1O`, the IC50 in test [2] worked out at 12.2 nM; in test [1], 14100 nM; in test [3], 10400 nM; in test [4] it was 5150 nM.
As for `Oc1ccc(Nc2ccnc3cc(Cl)ccc23)cc1CN1CCN(c2nccs2)CC1`, the IC50 in test [2] is 0.67 nM; in test [1] it was 0.42 nM; in test [3], 5020 nM; in test [4], 17700 nM.
For `CCN(CCN/C(=N/C(=O)c1ccccc1)Oc1ccccc1)Cc1cc(Nc2ccnc3cc(Cl)ccc23)ccc1O` the same measures were 6.73 nM, 10.1 nM, 10200 nM and 2860 nM.
Turning to `Oc1ccc(Nc2ccnc3cc(Cl)ccc23)cc1CN1CCNCC1`, the IC50 in test [2] is 18.8 nM; in test [1], 225 nM; in test [3], 11800 nM; in test [4], 2290 nM.
In the case of `CCOC(=O)N1CCN(Cc2cc(Nc3ccnc4cc(Cl)ccc34)ccc2O)CC1`, the IC50 in test [2] stood at 5.28 nM; in test [1], 7.04 nM; in test [3], 11400 nM; in test [4], 14900 nM.
As for `CCN(CCNC(=N)c1ccccc1)Cc1cc(Nc2ccnc3cc(Cl)ccc23)ccc1O`, the half-maximal inhibitory concentration (IC50) in test [2] turned out to be 48.4 nM; in test [1], 290 nM; in test [3] it was 5340 nM; in test [4], 7100 nM.
For `Oc1ccc(Nc2ccnc3cc(Cl)ccc23)cc1CN1CCN(c2nc3ccccc3s2)CC1`, in that order: 14.6 nM, 1480 nM, 45200 nM and 12900 nM.
With `OCc1cc(Nc2ccnc3cc(Cl)ccc23)ccc1O`, the IC50 is 712 nM in test [2], 1420 nM in test [1], 198000 nM in test [3] and greater than 89000 nM in test [4].
On to `Oc1ccc(Nc2ccnc3cc(Cl)ccc23)cc1CN1CCN(c2ccccc2)CC1`, for which the IC50 in test [2] stood at 3.52 nM; in test [1] it was 1.8 nM; in test [3], 8630 nM; in test [4], 9680 nM.

(Values after ChEMBL document CHEMBL1154601, “A new series of amodiaquine analogues modified in the basic side chain with in vitro antileishmanial and antiplasmodial activity” (Eur J Med Chem, 2009).)
